This note sets out measurements from ChEMBL document CHEMBL1158970, “Two new styryl lactones, 9-deoxygoniopypyrone and 7-epi-goniofufurone, from Goniothalamus giganteus” (J Nat Prod, 1991).

SMILES strings stand for the structures. ≈ marks a conversion by molar mass, not a printed value. Bounds are passed on as bounds.

Data set [1] can be described thus: Toxicity against brine shrimp. Type of data set: organism-based. The following applies: artemia, in vivo. The essentials: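 Brine shrimp lethality assay run in-house following a published method. The positive standard, adriamycin, was dissolved directly in sea water and tested immediately.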
Data set [2] deals with MCF7. The data set can be described thus: Cytotoxicity against human MCF7 cells. Type of data set: functional. The following applies: read-out: ED50 (the source's name). The essentials: (§1)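 Human tumor cell cytotoxicity run by the Purdue Cancer Center's cell culture laboratory using standard protocols, with adriamycin as the positive standard. A-549, MCF-7 and HT-29 were each tested under a separately cited protocol.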

Data set [3] deals with HT-29. The data set can be described thus: Cytotoxicity against human HT-29 cells. Type of data set: functional. The following applies: read-out: ED50 (the source's name). In outline:
as §1

In data set [4] the test system is A549. The data set can be described thus: Cytotoxicity against human A549 cells. Type of data set: functional. As to conditions: read-out: ED50 (the source's name). The essentials: as §1

The LC50 is the concentration that kills 50% of the test population. `O=C1C[C@@H]2O[C@@H]([C@H](O)c3ccccc3)[C@@H](O)[C@@H]2O1` (relative stereo) yielded an LC50 in data set [1] of 475 µg/mL (≈ 1900 µM). Moreover, the EC50 is 49.1 µg/mL (≈ 196 µM) in data set [2], greater than 100 µg/mL in data set [3] and 85.5 µg/mL (≈ 342 µM) in data set [4].
Turning to `COc1cccc2c1C(=O)c1c(O)c3c(c(O)c1C2=O)C[C@@](O)(C(=O)CO)C[C@@H]3O[C@H]1C[C@H](N)[C@H](O)[C@H](C)O1` [DOXORUBICIN], the figures for the EC50 in data set [2], in data set [3] and in data set [4] were 0.0177 µg/mL (≈ 0.0326 µM), 0.00416 µg/mL (≈ 0.00765 µM) and 0.00684 µg/mL (≈ 0.0126 µM), respectively.
In turn, `O=C1C[C@H]2C[C@@H](O1)[C@H](O)[C@H](c1ccccc1)O2` gave a 50% lethal concentration (LC50) in data set [1] greater than 500 µg/mL. In addition, the EC50 was determined as 25.4 µg/mL (≈ 108 µM) in data set [2], 7.38 µg/mL (≈ 31.5 µM) in data set [3] and 27.2 µg/mL (≈ 116 µM) in data set [4].
Taken in the same sequence, the figures for `O=C1C=CC[C@H]([C@H](O)[C@H](O)c2ccccc2)O1` [GONIODIOL] were greater than 500 µg/mL, 8.27 µg/mL (≈ 35.3 µM), 2.45 µg/mL (≈ 10.5 µM) and 0.122 µg/mL (≈ 0.521 µM).
